Our source for the IC50, EC50 and inhibition values is ChEMBL document CHEMBL4041519, “Design, synthesis and SAR analysis of potent BACE1 inhibitors: Possible lead drug candidates for Alzheimer's disease” (Eur J Med Chem, 2017).

The target in experiment [1] is T1, Beta-secretase 1 (Homo sapiens, UniProt P56817). In words: Inhibition of recombinant human BACE1 (1 to 460 residues) expressed in baculovirus infected insect cells using rhodamine-EVNLDAEFK peptide as substrate measured after 60 mins by FRET assay. An outline of the steps: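 Enzyme 1 U/mL in 50 mM sodium acetate pH 4.5 with 750 nM substrate (Swedish-mutant peptide, KM 20 µM); screening at 30, 10, 3, 1 and 0.3 µM, 3.3% DMSO final. Incubated in the dark at 25 °C, stopped with 2.5 M sodium acetate; fluorescence ex 545/em 585 nm. IC50 from nonlinear fit of RFU/h versus log concentration; mean of 3 experiments.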
T1 sequence (P56817 whole entry, the tested form may be a part): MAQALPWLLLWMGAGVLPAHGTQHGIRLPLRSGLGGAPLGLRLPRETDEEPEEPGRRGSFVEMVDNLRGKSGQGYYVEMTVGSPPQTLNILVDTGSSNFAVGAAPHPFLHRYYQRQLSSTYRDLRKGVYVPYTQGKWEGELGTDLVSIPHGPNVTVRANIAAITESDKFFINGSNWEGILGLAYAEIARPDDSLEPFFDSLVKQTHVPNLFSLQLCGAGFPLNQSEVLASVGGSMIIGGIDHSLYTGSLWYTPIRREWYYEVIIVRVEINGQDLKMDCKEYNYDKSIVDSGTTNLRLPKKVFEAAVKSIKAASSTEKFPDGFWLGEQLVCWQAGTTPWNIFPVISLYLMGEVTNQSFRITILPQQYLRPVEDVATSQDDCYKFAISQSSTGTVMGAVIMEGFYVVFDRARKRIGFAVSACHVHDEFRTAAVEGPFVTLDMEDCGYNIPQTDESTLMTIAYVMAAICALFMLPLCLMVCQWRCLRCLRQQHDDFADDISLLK

For experiment [2], the target named is T1, Beta-secretase 1. In words: Inhibition of BACE1 in human H4 cells expressing human APP K595N/M596L double mutant assessed as decrease in amyloid beta 42 and amyloid beta 40 level after overnight incubation by ELISA method. Type of experiment: cell-based. The following applies: for inhibition: concentration not given here. An outline of the steps:
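H4 neuroglioma cells seeded 2x10^5 per well, grown 24 h (5% CO2, humidified), then exposed overnight to increasing compound concentrations; 1% DMSO negative control, R-flurbiprofen positive control. Supernatant Aβ42 and Aβ40 captured with biotinylated 4G8 plus C-terminal-specific rabbit antibodies, streptavidin magnetic beads, electrochemiluminescence readout. EC50 = concentration halving Aβ production; mean of ≥3 experiments ± SD.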

In the case of `O=C(Nc1cccc(-c2cnc(-c3c[nH]c4cc(F)ccc34)[nH]2)c1)c1cccnc1`, in experiment [1], the IC50 stood at 130 nM. In experiment [2], the EC50 is 410 nM and the inhibition turned out to be 82%.

`O=C(Nc1cccnc1)c1cccc(-c2cnc(-c3c[nH]c4ccccc34)[nH]2)c1`: the IC50 in experiment [1] came to 310 nM. In addition, in experiment [2], the EC50 was determined as 880 nM and the inhibition was found to be 42%.

In the case of `Fc1ccc(-c2cnc(-c3cccc(-c4cnc(-c5c[nH]c6cc(OC(F)(F)F)ccc56)[nH]4)c3)[nH]2)cc1`, in experiment [1], the IC50 was 180 nM. In experiment [2], the EC50 came to 670 nM and the inhibition came out at 77%.

Consider `O=C(Nc1ccc(F)cc1)c1cccc(-c2cnc(-c3c[nH]c4ccccc34)[nH]2)c1`, for which, in experiment [1], the IC50 came to 98 nM. In addition, in experiment [2], the EC50 is 1330 nM and the inhibition was 69%.

As to `O=C(Nc1cccc(-c2cnc(-c3c[nH]c4ccccc34)[nH]2)c1)c1cccnc1`, in experiment [1], the IC50 stood at 220 nM. Moreover, in experiment [2], the concentration for a half-maximal effect (EC50) is 480 nM and the inhibition was 75%.

Consider `Fc1ccc(-c2cnc(-c3cccc(-c4cnc(-c5c[nH]c6cc(F)ccc56)[nH]4)c3)[nH]2)cc1`, for which the IC50 in experiment [1] amounted to 75 nM. Further, in experiment [2], the EC50 was 810 nM and the inhibition worked out at 86%.

On to `Fc1ccc2nc(-c3cccc(-c4cnc(-c5c[nH]c6cc(OC(F)(F)F)ccc56)[nH]4)c3)[nH]c2c1`, for which the IC50 in experiment [1] is 120 nM. In experiment [2], the 50% effective concentration (EC50) was 290 nM and the inhibition stood at 87%.

Turning to `Fc1ccc2nc(-c3cccc(-c4cnc(-c5c[nH]c6cc(F)ccc56)[nH]4)c3)[nH]c2c1`, the IC50 in experiment [1] stood at 85 nM. In experiment [2], the EC50 worked out at 350 nM and the inhibition amounted to 90%.

Turning to `O=C(Nc1ccccc1)c1cccc(-c2cnc(-c3c[nH]c4ccccc34)[nH]2)c1`, in experiment [1], the IC50 is 110 nM. Also, in experiment [2], the 50% effective concentration (EC50) stood at 1210 nM and the inhibition was 64%.

For `O=C(Nc1ccncc1)c1cccc(-c2cnc(-c3c[nH]c4ccccc34)[nH]2)c1`, the IC50 in experiment [1] was determined as 660 nM. Further, in experiment [2], the EC50 was 590 nM and the inhibition worked out at 70%.
